# From ChEMBL document CHEMBL3576866, “Discovery of a Cyclic Boronic Acid β-Lactamase Inhibitor (RPX7009) with Utility vs Class A Serine Carbapenemases” (J Med Chem, 2015)
# pKi: −log10 of the molar value. Active and inactive are the calls of the source. The rule behind the calls is not given here.
# Legend:
# [1] = Inhibition of Escherichia coli MV1183 TEM-1 using nitrocefin as substrate preincubated for 10 mins followed by substrate addition measured for 500 secs
# [2] = target: Beta-lactamase (Klebsiella pneumoniae) (UniProt Q93LQ9); assay: Inhibition of Klebsiella pneumoniae KP1004 KPC 2 carbapenemase assessed as minimum concentration required to reduce biapenem MIC from […] ug/ml to 1 ug/mL by broth microdilution method
# Chain of Beta-lactamase (Klebsiella pneumoniae) (Q93LQ9 as listed by the source): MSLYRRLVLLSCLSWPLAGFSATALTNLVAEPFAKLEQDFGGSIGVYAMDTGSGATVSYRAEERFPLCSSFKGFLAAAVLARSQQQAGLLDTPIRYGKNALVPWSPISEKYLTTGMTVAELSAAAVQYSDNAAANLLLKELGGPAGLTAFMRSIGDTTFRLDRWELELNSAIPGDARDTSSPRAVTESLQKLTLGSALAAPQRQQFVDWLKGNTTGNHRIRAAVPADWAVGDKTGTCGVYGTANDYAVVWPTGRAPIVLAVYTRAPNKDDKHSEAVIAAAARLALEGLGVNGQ
# Klebsiella pneumoniae [3] = assay: Antibacterial activity against Klebsiella pneumoniae KP1004 by broth microdilution method; type: functional, organism-based
# Enterobacter cloacae = assay: Antibacterial activity against Enterobacter cloacae ECL1058 expressing KPC3/SHV-11/TEM-1 by broth microdilution method; type: functional
# Klebsiella pneumoniae [4] = assay: Antibacterial activity against Klebsiella pneumoniae KP1008 expressing KPC2 by broth microdilution method; type: functional
# Klebsiella pneumoniae [5] = assay: Antibacterial activity against Klebsiella pneumoniae KP1082 expressing KPC2/SHV-1 by broth microdilution method; type: functional
# Klebsiella pneumoniae [6] = assay: Antibacterial activity against Klebsiella pneumoniae KP1088 expressing KPC3/SHV-11/TEM-1 by broth microdilution method; type: functional
# Escherichia coli = assay: microbe, parasite or virus in culture; conditions: EC1007
# Klebsiella pneumoniae [7] = assay: Antibacterial activity against Klebsiella pneumoniae KP1084 expressing KPC3/SHV-11/TEM-1 by broth microdilution method; type: functional
# Klebsiella oxytoca [8] = assay: Antibacterial activity against Klebsiella oxytoca KX1017 expressing KPC2/OXA2/SHV30 by broth microdilution method; type: functional
# Klebsiella pneumoniae [9] = assay: Antibacterial activity against Klebsiella pneumoniae KP1087 expressing KPC2/CTX-M-15/SHV-11/TEM-1 by broth microdilution method; type: functional
# Klebsiella pneumoniae [10] = assay: Antibacterial activity against Klebsiella pneumoniae KP1004 expressing KPC2/TEM1/SHV11 by broth microdilution method; type: functional
# Klebsiella pneumoniae [11] = assay: Antibacterial activity against Klebsiella pneumoniae KP1074 in Swiss webster neutropenic mouse lung infection model assessed as change in log10 CFU in lung at 100 mg/kg, ip administered every 2 hrs starting at 2 hrs postinfection measured after 24 hrs relative to control; type: functional
# Method in brief: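 Neutropenic (cyclophosphamide) Swiss Webster mice infected intratracheally under isoflurane anesthesia with K. pneumoniae KP1074. […] Lungs removed 24 h after start of treatment, homogenized and plated for bacterial counts (CFU).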
# Klebsiella oxytoca [12] = assay: Antibacterial activity against Klebsiella oxytoca KX1019 expressing KPC2/OXA2 by broth microdilution method; type: functional
# Klebsiella pneumoniae [13] = assay: Antibacterial activity against Klebsiella pneumoniae KP1083 expressing KPC3/SHV-1/TEM-1 by broth microdilution method; type: functional
# Klebsiella pneumoniae [14] = assay: Antibacterial activity against Klebsiella pneumoniae KP1074 in Swiss webster neutropenic mouse lung infection model assessed as change in log10 CFU in lung at 50 mg/kg, ip administered every 2 hrs starting at 2 hrs postinfection measured after 24 hrs relative to control; type: functional
# Method in brief: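 Swiss Webster mice made neutropenic with cyclophosphamide and infected intratracheally under isoflurane with KP1074. […] Lungs harvested 24 h after the start of treatment, homogenized and plated for CFU.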
smiles,measurement,setting,value
O=C(Cc1ccccc1)NC(Cc1cccc(C(=O)O)c1)B(O)O (configuration not stated),pKi,[1],8.22
Nc1cc(CC(=O)N[C@H]2CC[C@@H](CC(=O)O)OB2O)ccn1,MEC,[2],0.04 µg/mL
same,Activity,Klebsiella pneumoniae [3],inactive
O=C(O)C[C@@H]1CC[C@H](NC(=O)C2CC2)B(O)O1,MEC,[2],0.15 µg/mL
same,Activity,Klebsiella pneumoniae [3],inactive
O=C(O)C[C@@H]1CC[C@H](NC(=O)Cc2ccccc2O)B(O)O1,MEC,[2],0.16 µg/mL
same,Activity,Klebsiella pneumoniae [3],inactive
C[C@@H](O)[C@H]1C(=O)N2C(C(=O)O)=C(S[C@@H]3CN[C@H](C(=O)N(C)C)C3)[C@H](C)[C@H]12 [MEROPENEM],MIC,Enterobacter cloacae,8 µg/mL
same,MIC,Klebsiella pneumoniae [4],4 µg/mL
same,MIC,Klebsiella pneumoniae [5],4 µg/mL
same,MIC,Klebsiella pneumoniae [6],8 µg/mL
same,MIC,Escherichia coli,4 µg/mL
same,MIC,Klebsiella pneumoniae [7],> 64 µg/mL
same,MIC,Klebsiella oxytoca [8],4 µg/mL
same,MIC,Klebsiella pneumoniae [9],64 µg/mL
same,MIC,Klebsiella pneumoniae [10],8 µg/mL
same,deltalog10CFU,Klebsiella pneumoniae [11],1.41
same,MIC,Klebsiella oxytoca [12],4 µg/mL
O=C(O)C[C@@H]1CC[C@H](NC(=O)Cc2ccncc2)B(O)O1,MEC,[2],0.15 µg/mL
same,Activity,Klebsiella pneumoniae [3],inactive
N[C@H](C(=O)N[C@H]1CC[C@@H](CC(=O)O)OB1O)c1ccccc1,MEC,[2],0.3 µg/mL
same,Activity,Klebsiella pneumoniae [3],inactive
C[C@@H](O)[C@H]1C(=O)N2C(C(=O)[O-])=C(SC3Cn4cnc[n+]4C3)[C@H](C)[C@H]12 (some centres not stated) [BIAPENEM],MIC,Enterobacter cloacae,8 µg/mL
same,MIC,Klebsiella pneumoniae [4],8 µg/mL
same,MIC,Klebsiella pneumoniae [13],16 µg/mL
same,MIC,Klebsiella pneumoniae [5],4 µg/mL
same,MIC,Klebsiella pneumoniae [6],32 µg/mL
same,MIC,Escherichia coli,8 µg/mL
same,MIC,Klebsiella pneumoniae [7],64 µg/mL
same,MIC,Klebsiella oxytoca [8],4 µg/mL
same,MIC,Klebsiella pneumoniae [9],16 µg/mL
same,MIC,Klebsiella pneumoniae [10],8 µg/mL
same,deltalog10CFU,Klebsiella pneumoniae [14],0.88
same,MIC,Klebsiella oxytoca [12],8 µg/mL
CO/N=C(\C(=O)N[C@H]1CC[C@@H](CC(=O)O)OB1O)c1csc(N)n1 (stereo in doubt),MEC,[2],1.25 µg/mL
same,Activity,Klebsiella pneumoniae [3],inactive
O=C(O)C[C@@H]1CC[C@H](NC(=O)C(O)c2ccccc2)B(O)O1 (some centres not stated),MEC,[2],0.61 µg/mL
same,Activity,Klebsiella pneumoniae [3],inactive
C[C@@H](O)[C@H]1C(=O)N2C(C(=O)O)=C(S[C@@H]3CN[C@H](C(=O)Nc4cccc(C(=O)O)c4)C3)[C@H](C)[C@H]12,MIC,Enterobacter cloacae,32 µg/mL
same,MIC,Klebsiella pneumoniae [4],8 µg/mL
same,MIC,Klebsiella pneumoniae [13],32 µg/mL
same,MIC,Klebsiella pneumoniae [5],4 µg/mL
same,MIC,Klebsiella pneumoniae [6],16 µg/mL
same,MIC,Escherichia coli,8 µg/mL
same,MIC,Klebsiella pneumoniae [7],> 64 µg/mL
same,MIC,Klebsiella oxytoca [8],16 µg/mL
same,MIC,Klebsiella pneumoniae [9],> 64 µg/mL
same,MIC,Klebsiella pneumoniae [10],32 µg/mL
same,MIC,Klebsiella oxytoca [12],16 µg/mL
CC(=O)NC(Cc1cccc(C(=O)O)c1O)B(O)O (configuration not stated),pKi,[1],7.89
O=C(O)C[C@@H]1CC[C@H](NC(=O)C[C@H]2CCCCN2)B(O)O1,MEC,[2],0.15 µg/mL
same,Activity,Klebsiella pneumoniae [3],inactive
